Article PMC2234573 (The Journal of General Physiology, 2004)
Values joined by “and” are separate entries in the source; they are usually repeats but may differ in a detail not shown here. Equal entries are not always repeated. Where two headings read alike, the source gives them in different places.

Assays:
[1] = tested on: Ca^2+- and ATP-sensitive nonselective cation channels (CA-NSCs); experiment: Excised inside-out patch recording of CA-NSC channel gating; format: biochemical, rat; conditions: for Inhibition of Po / effect on gating (in words): cytosolic exposure, Fig. 3 A
TrpM2 = conditions: cytosolic, ref Perraud et al., 2001, Sano et al.; cited from earlier work
[2] = tested on: Ca^2+- and ATP-sensitive nonselective cation channels (CA-NSCs); format: biochemical, rat; conditions: for Effect on the i([DV]) dose response curve (in words): 1 mM nucleotide
How it was run: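 Inside-out patches from rat brain capillary endothelial cells, cultured 5–6 d, at 25°C. Pipette: 140 mM NaCl, 30 μM benzamil, pH 7.4. Bath: 140 mM KCl or NMDG-Cl, pH 7.1, plus 1 mM CaCl2. i(V) is recorded ± 70 μM DV. KCl data get linear fits; NMDG data get GHK fits with asymptotic negative-potential slope. Currents at −40 mV ± 1 mM nucleotide are normalized to in-patch control and Hill-fitted.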

[3] = tested on: Ca^2+- and ATP-sensitive nonselective cation channels (CA-NSCs); experiment: Ensemble fitting of kinetic binding models to the dose response curves; format: biochemical, rat; conditions: noncompetitive model with allosteric destabilization, one subunit
How it was run: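 Custom software ensemble-fits the two-ligand extensions of a reversible-binding scheme to 18 normalized dose response curves (Po, opening and closing rates) from inside-out patches. Error function is summed squared differences between predicted and measured values. Open-state Kds are constrained by microscopic reversibility. Unliganded opening rate is fixed at its average (−40 mV, 1 mM cytosolic Ca2+).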

TrpM4b = conditions: ref Nilius et al., 2004, cited from earlier work
[4] = tested on: CA-NSC channels present in astrocytes; conditions: ref Chen et al., 2003; cited from earlier work
[5] = tested on: Ca^2+- and ATP-sensitive nonselective cation channels (CA-NSCs); conditions: read-out: [Ca2+]i required for half-maximal activation; freshly excised channels; ref Csanády and Adam-Vizi, 2003; cited from earlier work
[6] = Decay of decavanadate in bath solution measured by photometry; format: physicochemical; conditions: pH = 7.1, T = 25°C
How it was run: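 DV stock is 50 mM Na3VO4 brought to pH 2.0, kept at +4°C, used within 24 h and diluted into bath under 90 min before use. Spectra of 1 mM Na3VO4 in bath (pH 7.1, 25°C) are taken 0–8 h after preparation against a boiled same-composition blank. DV is tracked as peak absorbance at ~390 nm, and the decay is single-exponential fitted.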

[7] = read-out: K1/2 for inhibition of opening rate, 1 mM Ca2+ i, Vm −40 mV, no DV, Hill fit, deactivated channels
[8] = 70 μM DV, NaCl pipette, KCl bath

For Nc1ncnc2c1ncn2[C@@H]1O[C@H](COP(=O)(O)OP(=O)(O)OC[C@H]2OC(O)[C@H](O)[C@@H]2O)[C@@H](O)[C@H]1O (stereo partly shown) [ADP-ribose], the “Inhibition of Po / effect on gating (in words)” value (from here on “Inhibition of Po / effect”) ([1]; 1 mM Ca2+ i, −40 mV) is listed as “inhibited to a variable extent” and the “Effect on TrpM2 (in words)” value (TrpM2) is listed as “activated”.
For Nc1ncnc2c1ncn2[C@@H]1O[C@H](COP(=O)(O)OP(=O)(O)O)[C@@H](O)[C@H]1O [ADP], the IC50 [1, 7] was 4.3 ± 0.5 µM, the “Increase of K1/2 for inhibition of Po caused by DV” value ([1]; ~1.6 μM DV vs no DV) was about 20 × and the “Effect on the i([DV]) dose response curve (in words)” value [2] was “not altered”. The “Predicted decrease in nucleotide affinity brought upon by DV binding” value (from here on “Predicted decrease”) [3] was ~10^5 fold, the “Inhibition of TrpM4b (in words)” value (TrpM4b) was “the most potent inhibitor” and the “Nucleotide sensitivity of astrocyte CA-NSC channels (in words)” value (shortened to “Nucleotide sensitivity”) [4] was “insensitive”.
For Nc1ncnc2c1ncn2[C@@H]1O[C@H](COP(=O)(O)OP(=O)(O)NP(=O)(O)O)[C@@H](O)[C@H]1O [AMPPNP], the “Inhibition of Po / effect” value ([1]; 1 mM Ca2+ i, −40 mV) was “effectively inhibited”.
In the case of Nc1ncnc2c1ncn2[C@@H]1O[C@H](COP(=O)(O)O)[C@@H](O)[C@H]1O [AMP], the Po ([1]; 1 mM AMP in the presence of ~8 μM DV) is reported as about 0.25, the IC50 [1, 7] is reported as 1.1 ± 0.2 µM and the “Increase of K1/2 for inhibition of Po caused by DV” value ([1]; ~8 μM DV vs no DV) is reported as about 90 ×. The “Effect on the i([DV]) dose response curve (in words)” value [2] was “not altered”, the “Predicted decrease” value [3] was ~10^3 fold and the “Nucleotide sensitivity” value [4] was “insensitive”.
In the case of Nc1ncnc2c1ncn2[C@@H]1O[C@H](COP(=O)(O)OP(=O)(O)OP(=O)(O)O)[C@@H](O)[C@H]1O [ATP], the “Increase of K1/2 for inhibition of Po” value ([1]; 10 mM vs 1 mM Ca2+ i) is reported as about 3 fold, the “Opening rate (normalized)” value ([1]; (b) 10 μM total ATP, 1 mM free Ca2+, 2 mM free Mg2+) is reported as 0.62 ± 0.12 (n = 3) and the “Opening rate (normalized)” value ([1]; (c) 10 μM total ATP, 10 mM free Ca2+, 2.01 mM free Mg2+) is reported as 0.61 ± 0.10 (n = 4). The “Opening rate (normalized)” value ([1]; (d) 100 μM total ATP, 1 mM free Ca2+, 0.184 mM free Mg2+) was 0.094 ± 0.043 (n = 6), the “Opening rate (normalized)” value ([1]; (e) 100 μM total ATP, 1 mM free Ca2+, 2.03 mM free Mg2+) was 0.10 ± 0.03 (n = 14) and the “Opening rate (normalized)” value ([1]; (f) 100 μM total ATP, 1 mM free Ca2+, 9.91 mM free Mg2+) was 0.16 ± 0.06 (n = 6). For the same compound, the IC50 ([1]; read-out: K1/2 for inhibition of Po, 1 mM Ca2+ i, −80 mV) was 7.3 ± 1 µM, the IC50 ([1]; read-out: K1/2 for inhibition of Po, 10 mM Ca2+ i, −40 mV) was 52 ± 6 µM and the IC50 ([1]; read-out: K1/2 for inhibition of Po, freshly excised (~10 s) channels in 100 μM Ca2+, −40 mV, tentative analysis) was 34 ± 3 µM. It also gave an IC50 [1, 7] of 11 ± 2 µM, an IC50 ([1]; read-out: K1/2 for inhibition of opening rate, 1 mM Ca2+ i, −80 mV) of 8.4 ± 2 µM and an IC50 ([1]; read-out: K1/2 for inhibition of opening rate, 10 mM Ca2+ i, −40 mV) of 14 ± 5 µM. The IC50 ([1]; read-out: K1/2 for inhibition of opening rate, freshly excised (~10 s) channels in 100 μM Ca2+, −40 mV, tentative analysis) was 15 ± 2 µM, the “Increase of K1/2 for inhibition of Po caused by DV” value ([1]; ~1.6 μM DV vs no DV) was about 40 × and the “Decrease of K1/2 for inhibition of Po” value ([1]; −80 mV vs −40 mV) was “≈ 2 fold”. The “Effect on the i([DV]) dose response curve (in words)” value [2] was “not altered”, the “Predicted decrease” value [3] was about 200 fold and the “Fraction of TrpM4b current insensitive to nucleotide” value (TrpM4b; even millimolar [ATP]) was about 20%. The “Nucleotide sensitivity” value [4] was “inhibited”.
With Nc1ncnc2c1ncn2[C@@H]1O[C@H](CO)[C@@H](O)[C@H]1O [Ado, adenosine] the “Prevention of inhibition by concomitantly added ATP (in words)” value ([1]; Fig. 3 B, 100 μM ATP for PI(4,5)P2) was “none” and the “Inhibition of Po / effect” value ([1]; 1 mM Ca2+ i, −40 mV) was “inhibited only at high concentrations”.
In the case of [Ca+2] [Ca^2+], the EC50 [5] is given as about 20 µM.
In the case of [O]=[V]([O-])([O-])[O][V]1(=[O])[O][V]2(=[O])[O][V](=[O])([O][V](=[O])([O-])[O-])[O][V](=[O])([O]2)[O][V]2(=[O])[O][V](=[O])([O][V](=[O])([O-])[O-])[O][V](=[O])([O]1)[O]2 (stereo not shown) [DV, decavanadate], the “Increase of K1/2 for stimulation of Po caused by nucleotide” value (“Increase … by nucleotide” below) ([1]; 1 mM ADP vs control) is reported as about 80 ×, the “Increase … by nucleotide” value ([1]; 1 mM AMP vs control) is reported as about 270 × and the “Increase … by nucleotide” value ([1]; 1 mM ATP vs control) is reported as about 35 ×. For the same compound, the EC50 ([1]; read-out: K1/2 for stimulation of Po, 1 mM Ca2+ i, −40 mV, no nucleotides) was 0.09 µM, the “Increase of single-channel (slope) conductance relative to control” value [2, 8] was 34 ± 2% and ~30% and the Reversal potential [2, 8] was −1 ± 2 mV. The Slope conductance [2, 8] was 42 ± 3 pS, the “Asymptotic conductance at negative potentials” value ([2]; 70 μM DV, NaCl pipette, NMDG-Cl bath, n = 3) was 36 ± 0.5 pS and the “K1/2 for conductance relative to K1/2 for stimulation of gating” value ([2]; higher) was about 20 fold. The EC50 ([2]; read-out: K1/2 for stimulation of single-channel conductance, no nucleotides (control), −40 mV) was 1.7 ± 0.3 µM and the “Time constant of decay in bath solution” value [6] was about 4 h.
In the case of Nc1nc2c(ncn2[C@@H]2O[C@H](COP(=O)(O)OP(=O)(O)OP(=O)(O)O)[C@@H](O)[C@H]2O)c(=O)[nH]1 [GTP], the “Inhibition of Po / effect” value ([1]; 1 mM Ca2+ i, −40 mV) is listed as “compatible with inhibition” and the “Inhibition of TrpM4b (in words)” value (TrpM4b) is listed as “poor inhibitors”.
With Nc1ncnc2c1ncn2[C@@H]1O[C@H](COP(=O)(O)OP(=O)(O)OC[C@H]2O[C@@H]([n+]3cccc(C(=O)O)c3)[C@H](O)[C@@H]2O)[C@@H](O)[C@H]1OP(=O)(O)O [NAADP] the “Inhibition of Po / effect” value ([1]; 1 mM Ca2+ i, −40 mV) was “inhibited to a variable extent”.
In the case of NC(=O)C1=CN([C@@H]2O[C@H](COP(=O)(O)OP(=O)(O)OC[C@H]3O[C@@H](n4cnc5c(N)ncnc54)[C@H](O)[C@@H]3O)[C@@H](O)[C@H]2O)C=CC1 [NADH], the “Inhibition of Po / effect” value ([1]; 1 mM Ca2+ i, −40 mV) is reported as “inhibited to a variable extent”.
